Reference: PMC12239073 (Molecular Pharmaceutics, 2025)

Experiments:
[1] = pH of saturated solutions in biorelevant media; assay type: physicochemical; settings: 24 h, 37 °C, pH probe; for pH of saturated solution in FaSSGF: excess solid in FaSSGF, initial pH 1.6; for pH of saturated solution in FaSSGF / pH of saturated solution in FaSSIF / pH of saturated solution in FeSSIF: 350 rpm, n = 3; for pH of saturated solution in FaSSIF: excess solid in FaSSIF, initial pH 6.5; for pH of saturated solution in FeSSIF: excess solid in FeSSIF, initial pH 5.0
In short: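 Excess solid was added separately to 1 mL of each medium: FaSSIF (pH 6.5; NaTC 3 mM, lecithin 0.75 mM), FeSSIF (pH 5.0; 15 mM, 3.75 mM), FaSSGF (pH 1.6; 0.08 mM, 0.02 mM), or blank versions without NaTC and lecithin. Samples were shaken at 350 rpm for 24 h at 37 °C, then read with a pH probe. Triplicate; mean ± standard deviation, n = 3.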

[2] = approximate, from the literature; ref not given; cited from earlier work
[3] = Saturation; assay type: physicochemical; settings: 24 h, 37 °C, in words; for saturation solubility in gastric media, rank among the media: FaSSGF and blank FaSSGF, pH 1.6

pH of saturated solution in FaSSGF [1]	pH of saturated solution in FaSSIF [1]	pH of saturated solution in FeSSIF [1]	saturation solubility in FaSSIF, rank among the media ([3]; FaSSIF, pH 6.5)	Molecule	pKa [2]	saturation solubility in gastric media, rank among the media [3]	pH of media in the presence of excess material, all media investigated ([1]; FaSSIF, FeSSIF, FaSSGF and blank equivalents)
9.2	9.0	8.8		CCCCCCCCCC(=O)[O-].[Na+] [C10, sodium caprate]	approximately 5		
				insulin: recombinant human insulin procured from Merck KGaA, used as model peptide		highest solubility	did not appear to impact media pH
7.6	7.9	7.7	highest	O=C([O-])CCCCCCCNC(=O)c1ccccc1O.[Na+] [SNAC, salcaprozate sodium]	approximately 5	lowest	
